Measured values pooled from the literature.
Compare with care: the assays were run in different laboratories.
Target: Receptor tyrosine-protein kinase erbB-3 (ERBB3, Homo sapiens, UniProt P21860)

CN(c1nccc(-c2cnn3ncccc23)n1)C1CC1 — remaining binding (binding; 1 µM): 100%
O=C(Nc1c[nH]nc1C(=O)NC1CCNCC1)c1cc(F)cc(F)c1 — remaining binding (binding; competition with immobilised ligand; 1 µM): 86%
C[C@H]1CCN(c2nccc(-c3cnn4ncccc34)n2)C1 — remaining binding (binding; 1 µM): 100%
Cc1noc([C@H]2C[C@@H](c3ccc(C(F)(F)F)cc3)CN(C(=O)N3CCS(=O)(=O)C3)C2)n1 — remaining binding (cell-free assay; competition with immobilised ligand; 1 µM): 100%
N[C@H]1CCN(c2nccc(-c3cnn4ncccc34)n2)C1 — remaining binding (binding; 1 µM): 97%
O=C(c1ccc(Nc2nccc(-c3cc4ccccc4s3)n2)cc1)N1CCC(N2CCCC2)CC1 — remaining binding (binding; competition with immobilised ligand; 1 µM): 100%
O=C(Nc1ccc(Oc2ccc(F)cc2)cc1)N1CCc2ncccc2[C@H]1c1ccc(F)cc1 — remaining binding (cell-free assay; competition with immobilised ligand; 1 µM): 100%
O=C(c1ccc(Nc2ncc(Cl)c(-c3ccc(Cl)s3)n2)cc1)N1CCC(N2CCCC2)CC1 — remaining binding (binding; competition with immobilised ligand; 1 µM): 100%
FC(F)(F)Oc1cccc(-c2cnc3ccc(-c4ccncc4)nn23)c1 — remaining binding (cell-free assay; competition with immobilised ligand; 5 µM): 19%
COc1ccnn2ncc(-c3ccnc(N(C)C)n3)c12 — remaining binding (binding; 1 µM): 100%
c1cncc(-c2cccc(Nc3nccc(NC4CCCCC4)n3)c2)c1 — remaining binding (binding; competition with immobilised ligand; 10 µM): 84%
C[C@H](c1ccc(F)cc1)N(Cc1cccc(C(=O)O)c1)C(=O)c1cnc2ccccc2c1 — remaining binding (cell-free assay; competition with immobilised ligand; 1 µM): 68%
CN(C)c1nccc(-c2cnn3ncccc23)n1 — remaining binding (binding; 1 µM): 87%
COc1ccc2c(O[C@@H]3C[C@H]4C(=O)N[C@]5(C(=O)O)CC5/C=C\CCCCC[C@H](NC(=O)OC5CCCC5)C(=O)N4C3)cc(-c3csc(NC(=O)C(C)C)n3)nc2c1C (stereo partly shown) — remaining binding (cell-free assay; competition with immobilised ligand; 1 µM): 88%
CNC(=O)[C@@H]1CC[C@@H](n2c(-c3ccc4cnccc4c3)nc3ccc(C(=O)NCc4cccc(C(N)=O)c4)cc32)C1 — remaining binding (binding; competition with immobilised ligand; 1 µM): 100%
C[C@@H](c1ccc(-n2cnc3c(N)ncnc32)cc1)N1CCc2nn(C)c(Cc3ccccc3)c2C1=O — remaining binding (binding; competition with immobilised ligand; 0.1 µM): 55%
O=C(NCCCN1CCOCC1)c1ccc(Nc2nccc(-c3cc4ccccc4s3)n2)cc1 — remaining binding (binding; competition with immobilised ligand; 1 µM): 86%
CCOC(=O)c1cc2cc(-c3cc(C(=O)NCc4ccc(C(=O)O)cc4)nn3C)ccc2[nH]1 — remaining binding (cell-free assay; competition with immobilised ligand; 0.1 µM): 81%
F[C@@H]1CCN(c2nccc(-c3cnn4ncccc34)n2)C1 — remaining binding (binding; 1 µM): 100%
COc1cnc(Nc2cccc(S(N)(=O)=O)c2)nc1N1CCN(c2ccccc2)C(=O)C1 — remaining binding (binding; competition with immobilised ligand; 1 µM): 98%
CN(CCCC(F)(F)F)c1nccc(-c2cnn3ncccc23)n1 — remaining binding (binding; 1 µM): 100%
Cc1c(C(=O)O)cc(-c2ccc(C3CCNCC3)cc2)c2ccc(-c3ccc(C(F)(F)F)cc3)cc12 — remaining binding (binding; competition with immobilised ligand; 1 µM): 86%
